# The entries come from a sample that favours hits as a whole.
# INS-1E rescue = rescue of cytokine-induced death in INS-1E beta cells; INS-1E cytokine-induced death, ATP luminescence, 48 h; normalised: neutral wells 0, positive control 100; protection from cytokine-induced ATP loss, % at 10 µM; AID 488910; actives 0.1% (n = 20,000);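 active means mean replicate protection from cytokine-induced ATP loss at least 50% and at least 75% of replicates each reaching 50%; inconclusive means meets only one of the two criteria, mean or replicate share; inactive means fails both the mean and replicate share criteria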
#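 assay system = INS-1E rat insulinoma cells | amount = 8000 cells per well | medium = phenol-red-free RPMI with 5% fetal bovine serum | doses = one compound concentration, pin transfer | timing = 48 h cytokine plus compound treatment, 10 min reagent incubation | also added = IL-1β, TNF-α and IFN-γ cytokine mix | signal = CellTiter-Glo luminescence measuring cellular ATP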
# A1 apoptosis 2 = blocks A1, raising caspase activity | MEF A1-2A-BIM cells, caspase-Glo luminescence, 3 h; percent of clofoctol response, DMSO zero | caspase activation, % (test concentration not listed) | 24,000 tested, under 10 active; in the data active means caspase activation above about 5.9%; inconclusive means no clear call, values can overlap the other calls; inactive means below about 2.2%
#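 Material: mouse embryonic fibroblasts co-expressing A1 and BIM (A1-2A-BIM), primed for A1 dependence / Quantity: 2500 cells/well / Buffer or medium: RPMI-1640 growth medium with 10% FBS / Doses: 50 nL compound per well, pinned / Schedule: 3 h compound exposure at 37 °C / Signal: Caspase-Glo luminescence (DEVD substrate) / Measure: Caspase-3/7 activation, seen as rise in luminescence signal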
# T cruzi HTS = blocks T. cruzi growth inside host cells. actives 4.9% (n = 22,000). activity score (inhibition), % at 5.01 µM. intracellular Trypanosoma cruzi in host cells, plate reader; in the data active means activity score above about 55%; inconclusive means no clear call, values can overlap the other calls;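 further: parasites and compound incubated about four days before reading; 0% = median of neutral control wells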
# Active calls of the source: *; u = inconclusive; x = not tested or not shown.
SMILES,INS-1E rescue,A1 apoptosis 2,T cruzi HTS
C[C@@H]1CN([C@@H](C)CO)C(=O)c2cc(NC(=O)Nc3ccc(F)cc3)ccc2O[C@@H](C)CCCCO[C@H]1CN(C)Cc1ccc(Cl)c(Cl)c1,x,-1,x
C[C@@H]1CN([C@@H](C)CO)C(=O)c2cccc(NC(=O)Nc3ccc(C(F)(F)F)cc3)c2O[C@H]1CN(C)C(=O)Nc1ccc(C(F)(F)F)cc1,-95,-2,72*
C[C@H]1CN([C@@H](C)CO)C(=O)c2cc(NC(=O)Nc3ccc(C(F)(F)F)cc3)ccc2O[C@@H]1CN(C)Cc1ccc(C(F)(F)F)cc1,x,u,72*
C=CCOc1ccccc1/C=N/NC(=O)CCCCCCC(=O)OC,8,1,-26
C[C@H](CO)N1C[C@H](C)[C@H](CN(C)Cc2ccc(C(=O)Nc3ccccc3N)cc2)Oc2c(NC(=O)Nc3ccc(C(F)(F)F)cc3)cccc2C1=O,-18,x,61*
C[C@H](CO)N1C[C@H](C)[C@H](CN(C)Cc2ccc(-c3ccccc3)cc2)Oc2ccc(NC(=O)Cc3ccccc3)cc2CC1=O,-18,x,47
C[C@H]1CN([C@@H](C)CO)C(=O)c2cc(NC(=O)Nc3cccc4ccccc34)ccc2O[C@H]1CN(C)Cc1ccc(-c2ccccc2)cc1,x,0,19
O=C1CSC(c2ccccc2)N1c1ccc(-c2ccccc2)cc1 (stereo not given),x,-1,x
Cc1ccc(S(=O)(=O)Nc2ccc3c(c2)CC(=O)N([C@H](C)CO)C[C@@H](C)[C@@H](CN(C)CC2CCCCC2)O3)cc1,-6,x,26
COc1cc(CO)ccc1OC(C)=O,x,1,x
C[C@@H]1CN([C@H](C)CO)C(=O)c2cccc(NC(=O)NC3CCCCC3)c2O[C@H]1CN(C)Cc1ccccc1,8,-2,23
COC(=O)C1=C/c2ccccc2C(C)N(Cc2ccc(OC)cc2)/C=C\1C(=O)OC (stereo not given),x,1,x
CO[C@H]1O[C@H](CO)[C@@H](OC(=O)Nc2ccccc2)[C@H](OC(=O)Nc2ccccc2-c2ccccc2)[C@@H]1OC(=O)Nc1ccccc1-c1ccccc1,x,-1,x
C[C@H]1CN([C@@H](C)CO)C(=O)Cc2cc(NS(=O)(=O)c3ccc(F)cc3)ccc2O[C@H]1CN(C)Cc1ccc(Cl)c(Cl)c1,-15,x,40
COc1ccc(NC(=O)Nc2ccc3c(c2)CC(=O)N([C@H](C)CO)C[C@@H](C)[C@@H](CN(C)Cc2ccc(C(F)(F)F)cc2)O3)cc1,-11,x,67*
O=S(=O)(N[C@@H]1CCCN(Cc2ccc(OCCO)cc2)C1)c1ccc(Cl)cc1,x,0,x
COC(=O)CCCCCCC(=O)N/N=C/c1ccc(-c2ccccc2)c(F)c1,5,-2,1
COC(=O)CCCCCCC(=O)N/N=C/c1ccc(O)cc1Br,21,-1,14
C[C@H](CO)N1C[C@H](C)[C@@H](CN(C)S(=O)(=O)c2cn(C)cn2)Oc2c(cccc2N(C)C)C1=O,6,-1,59*
C[C@@H]1CN([C@H](C)CO)C(=O)c2cccc(NC(=O)CCCCCC(=O)Nc3ccccc3N)c2O[C@H]1CN(C)CC1CC1,11,x,59*
C[C@H]1CN([C@@H](C)CO)C(=O)c2cccc(NC(=O)c3ccncc3)c2O[C@H]1CN(C)C(=O)Nc1ccccc1,4,0,79*
COc1ccccc1CN(C)C[C@@H]1OCc2cnnn2CCCC(=O)N([C@H](C)CO)C[C@@H]1C,x,0,-15
C[C@H](CO)N1C[C@H](C)[C@H](CN(C)Cc2ccc(Cl)c(Cl)c2)Oc2ccc(NS(=O)(=O)c3ccc(Cl)cc3)cc2CC1=O,-30,x,45
C[C@@H]1CN([C@H](C)CO)C(=O)c2cccc(NC(=O)c3ccc(-c4nccs4)cc3)c2O[C@H]1CN(C)Cc1ccc2c(c1)OCO2,-4,x,45
C[C@@H]1CN([C@H](C)CO)C(=O)c2cccc(NC(=O)c3nc4ccccc4s3)c2O[C@H]1CN(C)Cc1ccc(C(=O)Nc2ccccc2N)cc1,18,x,79*
O=C(CCCCCCC(=O)Nc1ccccc1O)N/N=C/c1ccc2c(c1)OCCO2,9,x,13
OCC1CC(c2ccccc2)=NO1 (stereo not given),x,-1,x
Cc1ccc(S(=O)(=O)Nc2ccc3c(c2)CC(=O)N([C@@H](C)CO)C[C@H](C)[C@H](CN(C)Cc2ccc(-c4ccccc4)cc2)O3)cc1,-32,0,27
O=C1O[C@@H](c2ccccc2)[C@@H](c2ccccc2)N2[C@@H](c3ccccc3OCCO)[C@]3(C(=O)Nc4ccccc43)[C@@H](C(=O)NC[C@H](O)c3ccccc3)[C@H]12,x,0,x
COc1ccc(CN(C)C[C@@H]2Oc3ccc(NC(=O)Nc4ccc(C(F)(F)F)cc4)cc3CC(=O)N([C@H](C)CO)C[C@H]2C)cc1,-8,0,-8
